Laboratory results published in ChEMBL document CHEMBL1147853, “Synthesis and anti-HIV studies of 2-adamantyl-substituted thiazolidin-4-ones” (Eur J Med Chem, 2007).
pEC50, pIC50, pKi: −log10 of the molar value. Active and inactive are the calls of the source. No cut-off for these calls is given here.

Legend:
[1] = tested on: Human immunodeficiency virus 2; experiment: Antiviral activity against HIV2 ROD in CEM cells; format: functional, organism-based; conditions: Human immunodeficiency virus 2, ROD, CCRF-CEM
In short: (§1)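 CEM cells at 4×10^4 cells/mL infected with virus at ~100 CCID50 per mL of cell suspension, then mixed 1:1 with serial dilutions of compound. After four days, giant cell formation was scored microscopically.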

[2] = tested on: Human immunodeficiency virus 1; experiment: Antiviral activity against HIV1 3B in CEM cells; format: functional, organism-based; conditions: Human immunodeficiency virus 1, 3B, CCRF-CEM; in short: as §1
Influenza A virus = experiment: Antiviral activity against influenza virus H3N2 in MDCK cells; format: functional, organism-based
[3] = Selectivity index, ratio of CC50 for CEM cells to EC50 for HIV1 infected CEM cells; format: functional, CCRF-CEM
[4] = Cytotoxicity against CEM cells; format: cell-based; conditions: human, CEM (CCRF-CEM) cells
In short: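 CEM cells were plated at 300,000–500,000 cells/mL with an equal volume of compound dilutions and incubated 3 days at 37 °C. Cell number was counted with a Coulter counter.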

[5] = molecular target: T1, Human immunodeficiency virus type 1 reverse transcriptase (Human immunodeficiency virus 1, UniProt Q72547); experiment: Inhibition of HIV1 reverse transcriptase using Poly rC.dG template
[6] = molecular target: T1, Human immunodeficiency virus type 1 reverse transcriptase; experiment: Inhibition of HIV1 reverse transcriptase using Poly rA.dT template
In short: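 Recombinant HIV-1(IIIB) RT was assayed in 50 mM Tris-HCl pH 7.8 with 5 mM DTT, 300 mM glutathione, 500 µM EDTA, 150 mM KCl, 5 mM MgCl2, BSA and 0.06% Triton X-100. Template/primer was poly(A).oligo(dT) at 0.1 mM with [3H]dTTP at 0.6 µM. Reactions ran 30 min at 37 °C, followed by TCA precipitation and radioactivity counting.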

[7] = tested on: Human immunodeficiency virus 1; experiment: Antiviral activity against HIV1 3B with reverse transcriptase Tyr181His mutation; format: functional, organism-based; conditions: Human immunodeficiency virus 1, 3B
[8] = tested on: Human immunodeficiency virus 1; experiment: Antiviral activity against HIV1 3B with reverse transcriptase Tyr181Ile mutation; format: functional, organism-based; conditions: Human immunodeficiency virus 1, 3B
In short: (§2)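 CEM cells at 4×10^4 cells/mL were infected with HIV-1(III_B) strains carrying NNRTI-type RT mutations, at ~100 CCID₅₀ per mL of cell suspension. Infected cells were mixed 1:1 with serial compound dilutions. Giant cell formation was scored microscopically after four days. EC₅₀ is the concentration inhibiting virus-induced cytopathicity by 50%.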

[9] = tested on: Human immunodeficiency virus 1; experiment: Antiviral activity against HIV1 3B with reverse transcriptase Tyr181Cys mutation; format: functional, organism-based; conditions: Human immunodeficiency virus 1, 3B; in short: as §2
[10] = tested on: Human immunodeficiency virus 1; experiment: Antiviral activity against HIV1 3B with reverse transcriptase Lys103 Asn mutation; format: functional, organism-based; conditions: Human immunodeficiency virus 1, 3B; in short: as §2
[11] = tested on: Human immunodeficiency virus 1; experiment: Antiviral activity against HIV1 3B with reverse transcriptase Leu100Ile mutation; format: functional, organism-based; conditions: Human immunodeficiency virus 1, 3B; in short: as §2

| Structure (SMILES) | pEC50 [1] | pEC50 [2] | Activity (Influenza A virus) | Ratio CC50/EC50 [3] | CC50 [4] | pIC50 [5] | pIC50 [6] | pEC50 [7] | pKi [5] | pEC50 [8] | pEC50 [9] | pEC50 [10] | pEC50 [11] |
| --- | --- | --- | --- | --- | --- | --- | --- | --- | --- | --- | --- | --- | --- |
| O=C1CSC(C23CC4CC(CC(C4)C2)C3)N1c1ccc(F)cc1 (stereo unspecified) | < 3.52 | < 3.52 | inactive | <=1 | ≥ 302 µM | – | – | – | – | – | – | – | – |
| O=C1CSC(C23CC4CC(CC(C4)C2)C3)N1c1cccnc1 (stereo unspecified) | < 4.20 | ≤ 4.49 | inactive | <=3 | 105 µM | ≤ 3.20 | ≤ 3.20 | – | – | – | – | – | – |
| O=C1CSC(C23CC4CC(CC(C4)C2)C3)N1c1ccc(Br)cc1 (stereo unspecified) | < 3.59 | < 3.59 | inactive | <1 | ≥ 255 µM | – | – | – | – | – | – | – | – |
| O=C1CSC(C23CC4CC(CC(C4)C2)C3)N1c1ccncc1 (stereo unspecified) | < 4.20 | < 4.20 | inactive | <2.5 | 159 µM | – | – | – | – | – | – | – | – |
| Cc1cc(C)nc(N2C(=O)CS[C@@H]2C23CC4CC(CC(C4)C2)C3)c1 | < 4.92 | 6.75 | inactive | 198 | 35 µM | 4.72 | 4.70 | < 4.92 | 4.92 | < 4.92 | 5.09 | 5.82 | 5.64 |
| O=C1CSC(C23CC4CC(CC(C4)C2)C3)N1c1ccc(Cl)cc1 (stereo unspecified) | < 4.24 | < 4.24 | inactive | <=5 | ≥ 287 µM | – | – | – | – | – | – | – | – |
| CN(C)CCCN1C(=O)CSC1C12CC3CC(CC(C3)C1)C2 (stereo unspecified) | < 4.21 | 4.51 | inactive | 4 | 122 µM | ≤ 3.21 | < 3.21 | – | – | – | – | – | – |
| O=C1CSC(C23CC4CC(CC(C4)C2)C3)N1CCN1CCOCC1 (stereo unspecified) | < 4.24 | < 4.24 | inactive | <3 | 140 µM | – | – | – | – | – | – | – | – |
| Cc1ccnc2c1NC(=O)c1cccnc1N2C1CC1 [NEVIRAPINE] | < 4.30 | – | – | – | > 50 µM | – | – | – | – | – | – | – | – |
| CCN(CC)CCCN1C(=O)CSC1C12CC3CC(CC(C3)C1)C2 (stereo unspecified) | < 4.24 | 4.55 | inactive | 3.1 | 89 µM | < 3.24 | < 3.24 | – | – | – | – | – | – |
| Cc1cccnc1N1C(=O)CSC1C12CC3CC(CC(C3)C1)C2 (stereo unspecified) | < 4.92 | < 4.92 | inactive | <2.5 | 29 µM | – | – | – | – | – | – | – | – |
| O=C1CSC(C23CC4CC(CC(C4)C2)C3)N1c1ccc(I)cc1 (stereo unspecified) | < 4.35 | < 3.64 | inactive | <=1 | ≥ 228 µM | – | – | – | – | – | – | – | – |
| O=C1CSC(C23CC4CC(CC(C4)C2)C3)N1CCN1CCCCC1 (stereo unspecified) | < 4.96 | < 4.96 | inactive | <4 | 44 µM | – | – | – | – | – | – | – | – |
| O=c1[nH]cnc2c1ncn2[C@H]1CC[C@@H](CO)O1 [DIDANOSINE] | – | 5.34 | – | >54 | > 250 µM | – | – | – | – | – | – | – | – |
| Cc1ccnc(N2C(=O)CSC2C23CC4CC(CC(C4)C2)C3)c1 (stereo unspecified) | < 3.52 | 5.25 | inactive | >54 | > 304 µM | 4.40 | 4.06 | – | – | – | – | – | – |
| Cc1cc(C)nc(N2C(=O)CS[C@H]2C23CC4CC(CC(C4)C2)C3)c1 | < 4.24 | 4.92 | inactive | 3.8 | 44 µM | < 3.23 | < 3.23 | – | – | – | – | – | – |
| Cc1cccc(N2C(=O)CSC2C23CC4CC(CC(C4)C2)C3)n1 (stereo unspecified) | < 3.52 | 4.68 | inactive | 14 | > 304 µM | 4.40 | 4.37 | – | – | – | – | – | – |
| O=C1CSC(C23CC4CC(CC(C4)C2)C3)N1c1ccc(Cl)c(C(F)(F)F)c1 (stereo unspecified) | < 4.32 | < 4.32 | inactive | <1 | > 240 µM | – | – | – | – | – | – | – | – |
| Cc1cc(C)nc(N2C(=O)CSC2C)c1 (stereo unspecified) | < 3.35 | < 3.35 | – | >450 | > 450 µM | ≤ 3.05 | < 3.05 | – | – | – | – | – | – |
| Cc1cc(C)nc(N2C(=O)CSC2C23CC4CC(CC(C4)C2)C3)c1 (stereo unspecified) | < 4.93 | 6.46 | – | 120 | 42 µM | 4.54 | 4.42 | – | – | – | – | – | – |
| CN(C)CCN1C(=O)CSC1C12CC3CC(CC(C3)C1)C2 (stereo unspecified) | < 4.19 | 4.19 | inactive | 1.9 | 125 µM | < 3.19 | < 3.19 | – | – | – | – | – | – |
| O=C1CSC(C23CC4CC(CC(C4)C2)C3)N1c1ccccn1 (stereo unspecified) | < 3.50 | < 3.50 | inactive | <1 | > 318 µM | – | – | – | – | – | – | – | – |
| CCN(CC)CCN1C(=O)CSC1C12CC3CC(CC(C3)C1)C2 (stereo unspecified) | < 4.23 | 5.11 | inactive | 7.2 | 56 µM | 3.32 | 3.32 | – | – | – | – | – | – |
| COc1ccc(N2C(=O)CSC2C23CC4CC(CC(C4)C2)C3)cc1 (stereo unspecified) | < 4.92 | < 4.92 | inactive | <6 | 74 µM | – | – | – | – | – | – | – | – |
| N#Cc1ccc(N2C(=O)CSC2C23CC4CC(CC(C4)C2)C3)cc1 (stereo unspecified) | < 3.53 | < 3.53 | inactive | <=1 | ≥ 295 µM | – | – | – | – | – | – | – | – |
| Cc1ccc(N2C(=O)CSC2C23CC4CC(CC(C4)C2)C3)nc1 (stereo unspecified) | < 4.91 | < 4.92 | inactive | <4.8 | 59 µM | – | – | – | – | – | – | – | – |
